Laboratory results as given in ChEMBL document CHEMBL4346670, “Discovery of Novel Janus Kinase (JAK) and Histone Deacetylase (HDAC) Dual Inhibitors for the Treatment of Hematological Malignancies” (J Med Chem, 2019).
Active and inactive are the calls of the source. The calls are words filed in the database; no cut-off is given here.

Key:
Histone deacetylase 2 [1] = target: T1, Histone deacetylase 2 (Homo sapiens, UniProt Q92769); assay: Inhibition of HDAC2 (unknown origin) using Boc-Lys(acetyl)-AMC as substrate preincubated for 5 mins followed by substrate addition and measured after 30 mins by fluorescence assay
T1 sequence (Q92769 whole entry): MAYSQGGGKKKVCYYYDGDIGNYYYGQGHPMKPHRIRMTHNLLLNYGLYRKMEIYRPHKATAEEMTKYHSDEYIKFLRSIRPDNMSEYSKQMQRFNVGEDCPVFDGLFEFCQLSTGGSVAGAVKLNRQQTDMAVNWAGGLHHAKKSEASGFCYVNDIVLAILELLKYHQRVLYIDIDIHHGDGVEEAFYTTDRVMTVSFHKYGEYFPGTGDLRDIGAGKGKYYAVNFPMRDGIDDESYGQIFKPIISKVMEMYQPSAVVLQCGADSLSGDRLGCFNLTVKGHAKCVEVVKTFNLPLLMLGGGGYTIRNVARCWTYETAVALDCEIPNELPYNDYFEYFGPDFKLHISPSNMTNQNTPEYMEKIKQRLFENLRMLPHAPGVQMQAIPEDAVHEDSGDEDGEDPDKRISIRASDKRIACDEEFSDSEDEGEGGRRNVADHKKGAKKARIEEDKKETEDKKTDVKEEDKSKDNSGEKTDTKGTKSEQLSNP

Histone deacetylase = assay: Inhibition of HDAC in human HeLa nuclear extract using Boc-Lys(acetyl)-AMC as substrate preincubated for 5 mins followed by substrate addition and measured after 30 mins by fluorescence assay; assay type: cell-based
HEL = assay: Antiproliferative activity against HEL cells harboring JAK2 V617F mutant assessed as reduction in cell viability after 48 hrs by MTT assay; assay type: functional, cell-based; details: Homo sapiens
[2] = target: T2, Protein deacetylase HDAC6 (Homo sapiens, UniProt Q9UBN7); assay: Inhibition of HDAC6 (unknown origin) using Boc-Lys(acetyl)-AMC as substrate preincubated for 5 mins followed by substrate addition and measured after 30 mins by fluorescence assay
T2 sequence (Q9UBN7 whole entry): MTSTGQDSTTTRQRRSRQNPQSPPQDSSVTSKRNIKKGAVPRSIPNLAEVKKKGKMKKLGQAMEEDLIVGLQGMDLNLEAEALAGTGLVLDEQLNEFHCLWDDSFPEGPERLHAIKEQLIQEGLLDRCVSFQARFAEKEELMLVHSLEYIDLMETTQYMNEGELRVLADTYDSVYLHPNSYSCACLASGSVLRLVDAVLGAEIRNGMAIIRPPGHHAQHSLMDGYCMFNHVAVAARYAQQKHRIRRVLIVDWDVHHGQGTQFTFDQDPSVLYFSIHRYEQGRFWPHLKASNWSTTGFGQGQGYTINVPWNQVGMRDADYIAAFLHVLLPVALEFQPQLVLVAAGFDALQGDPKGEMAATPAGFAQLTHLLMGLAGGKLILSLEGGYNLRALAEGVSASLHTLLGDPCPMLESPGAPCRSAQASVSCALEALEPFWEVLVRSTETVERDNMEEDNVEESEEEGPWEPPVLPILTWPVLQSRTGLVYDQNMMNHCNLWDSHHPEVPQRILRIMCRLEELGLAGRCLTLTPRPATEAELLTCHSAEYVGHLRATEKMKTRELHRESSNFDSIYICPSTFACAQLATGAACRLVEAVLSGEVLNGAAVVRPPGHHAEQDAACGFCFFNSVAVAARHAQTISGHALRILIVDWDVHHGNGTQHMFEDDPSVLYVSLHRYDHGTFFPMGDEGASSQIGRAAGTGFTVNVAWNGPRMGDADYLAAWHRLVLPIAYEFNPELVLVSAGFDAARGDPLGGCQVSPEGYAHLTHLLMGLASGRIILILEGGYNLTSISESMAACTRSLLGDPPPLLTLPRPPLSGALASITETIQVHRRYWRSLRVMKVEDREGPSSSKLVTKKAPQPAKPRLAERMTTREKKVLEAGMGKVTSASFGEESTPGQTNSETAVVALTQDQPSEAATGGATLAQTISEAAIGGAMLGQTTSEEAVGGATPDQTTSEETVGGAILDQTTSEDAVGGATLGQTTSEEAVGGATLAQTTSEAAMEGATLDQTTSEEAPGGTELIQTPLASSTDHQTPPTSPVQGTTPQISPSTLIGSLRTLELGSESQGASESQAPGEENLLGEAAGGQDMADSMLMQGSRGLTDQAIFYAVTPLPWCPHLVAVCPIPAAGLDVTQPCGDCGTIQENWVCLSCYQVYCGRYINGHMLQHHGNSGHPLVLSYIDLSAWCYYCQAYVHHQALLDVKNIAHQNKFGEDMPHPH

Histone deacetylase 8 = target: T3, Histone deacetylase 8 (Homo sapiens, UniProt Q9BY41); assay: Inhibition of HDAC8 (unknown origin) using Boc-Lys(trifluoroacetyl)-AMC as substrate preincubated for 5 mins followed by substrate addition and measured after 30 mins by fluorescence assay
T3 sequence (Q9BY41 whole entry): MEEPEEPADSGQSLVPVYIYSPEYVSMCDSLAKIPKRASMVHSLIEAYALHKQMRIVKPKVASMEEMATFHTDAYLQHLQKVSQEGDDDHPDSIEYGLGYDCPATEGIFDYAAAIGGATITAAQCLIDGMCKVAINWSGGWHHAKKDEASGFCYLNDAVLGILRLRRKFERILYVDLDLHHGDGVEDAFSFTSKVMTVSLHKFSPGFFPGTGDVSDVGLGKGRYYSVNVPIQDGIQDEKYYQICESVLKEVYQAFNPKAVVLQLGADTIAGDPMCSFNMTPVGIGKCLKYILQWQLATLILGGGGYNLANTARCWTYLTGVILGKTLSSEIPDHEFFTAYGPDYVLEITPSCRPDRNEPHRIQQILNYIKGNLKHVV

[3] = target: Tyrosine-protein kinase JAK2 (Homo sapiens, UniProt O60674); assay: Inhibition of recombinant human JAK2 using Ulight-CAGAGAIETDKEYYTVKD as substrate measured after 60 mins by LANCE assay
Chain of Tyrosine-protein kinase JAK2 (O60674 whole entry): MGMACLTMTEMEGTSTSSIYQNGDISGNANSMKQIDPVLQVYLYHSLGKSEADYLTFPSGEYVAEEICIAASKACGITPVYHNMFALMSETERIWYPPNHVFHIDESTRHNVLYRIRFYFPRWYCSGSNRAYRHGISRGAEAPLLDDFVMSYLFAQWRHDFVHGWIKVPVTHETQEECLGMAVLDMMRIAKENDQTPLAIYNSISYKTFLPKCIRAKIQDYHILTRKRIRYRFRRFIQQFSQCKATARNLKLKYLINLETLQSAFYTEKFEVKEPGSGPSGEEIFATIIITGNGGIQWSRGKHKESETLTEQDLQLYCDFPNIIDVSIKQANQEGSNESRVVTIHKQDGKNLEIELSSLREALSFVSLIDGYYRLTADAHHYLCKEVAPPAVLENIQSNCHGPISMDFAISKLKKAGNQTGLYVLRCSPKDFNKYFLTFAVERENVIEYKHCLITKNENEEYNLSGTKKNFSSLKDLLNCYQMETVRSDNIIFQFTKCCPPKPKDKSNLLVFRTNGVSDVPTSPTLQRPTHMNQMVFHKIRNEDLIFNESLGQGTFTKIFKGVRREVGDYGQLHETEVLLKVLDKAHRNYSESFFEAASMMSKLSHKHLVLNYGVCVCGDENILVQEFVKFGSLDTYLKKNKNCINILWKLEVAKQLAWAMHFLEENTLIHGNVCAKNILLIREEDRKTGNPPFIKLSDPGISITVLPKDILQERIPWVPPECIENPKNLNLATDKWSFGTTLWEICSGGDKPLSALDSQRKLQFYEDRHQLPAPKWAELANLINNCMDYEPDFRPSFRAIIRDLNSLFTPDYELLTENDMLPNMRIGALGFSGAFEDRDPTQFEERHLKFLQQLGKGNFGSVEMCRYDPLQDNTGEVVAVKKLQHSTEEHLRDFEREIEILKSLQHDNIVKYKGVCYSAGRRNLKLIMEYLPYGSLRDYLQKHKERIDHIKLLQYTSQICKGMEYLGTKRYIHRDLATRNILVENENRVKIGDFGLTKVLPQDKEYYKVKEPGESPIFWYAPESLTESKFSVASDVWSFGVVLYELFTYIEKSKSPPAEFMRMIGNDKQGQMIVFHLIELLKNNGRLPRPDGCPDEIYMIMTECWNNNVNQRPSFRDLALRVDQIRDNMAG

Jurkat = assay: Antiproliferative activity against human Jurkat cells assessed as reduction in cell viability after 48 hrs by MTT assay; assay type: functional, cell-based
Histone deacetylase 2 [4] = target: T1, Histone deacetylase 2; details: A549, at 80 to 400 nM
K562 = assay: Antiproliferative activity against human K562 cells assessed as reduction in cell viability after 48 hrs by MTT assay; assay type: functional, cell-based; details: K562, 48 h
MOLT-4 = assay: Antiproliferative activity against human MOLT4 cells assessed as reduction in cell viability after 48 hrs by MTT assay; assay type: functional, cell-based; details: MOLT-4, 48 h
Procedure, shortened: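 Cells kept in RPMI1640 with 10% FBS at 37 °C, 5% CO2. Seeded and grown for 12 h, then exposed to a range of compound concentrations for 48 h. 0.5% MTT added for 4 h, formazan dissolved in DMSO, absorbance read at 570 nm.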

[5] = target: T4, Histone deacetylase (Homo sapiens) (UniProt Q13547+O15379+Q9UBN7+Q92769+Q9UQL6+Q8WUI4+Q9BY41+Q96DB2+P56524+Q9UKV0+Q969S8); assay: Potency index, ratio of SAHA IC50 to test compound IC50 for inhibition of HDAC in human HeLa cell nuclear extract; assay type: cell-based
Procedure, shortened: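 HeLa cell nuclear extract was incubated with serial concentrations of compound for 5 min at 37 °C. Boc-Lys(acetyl)-AMC substrate was added for 30 min at 37 °C, then developer containing trypsin and TSA for 20 min. Fluorescence was read at ex 390/em 460 nm against control wells.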

[6] = target: T5, Tyrosine-protein kinase JAK3 (Homo sapiens, UniProt P52333); assay: Inhibition of recombinant human JAK3 using Ulight-CAGAGAIETDKEYYTVKD as substrate measured after 60 mins by LANCE assay
T5 sequence (P52333 whole entry): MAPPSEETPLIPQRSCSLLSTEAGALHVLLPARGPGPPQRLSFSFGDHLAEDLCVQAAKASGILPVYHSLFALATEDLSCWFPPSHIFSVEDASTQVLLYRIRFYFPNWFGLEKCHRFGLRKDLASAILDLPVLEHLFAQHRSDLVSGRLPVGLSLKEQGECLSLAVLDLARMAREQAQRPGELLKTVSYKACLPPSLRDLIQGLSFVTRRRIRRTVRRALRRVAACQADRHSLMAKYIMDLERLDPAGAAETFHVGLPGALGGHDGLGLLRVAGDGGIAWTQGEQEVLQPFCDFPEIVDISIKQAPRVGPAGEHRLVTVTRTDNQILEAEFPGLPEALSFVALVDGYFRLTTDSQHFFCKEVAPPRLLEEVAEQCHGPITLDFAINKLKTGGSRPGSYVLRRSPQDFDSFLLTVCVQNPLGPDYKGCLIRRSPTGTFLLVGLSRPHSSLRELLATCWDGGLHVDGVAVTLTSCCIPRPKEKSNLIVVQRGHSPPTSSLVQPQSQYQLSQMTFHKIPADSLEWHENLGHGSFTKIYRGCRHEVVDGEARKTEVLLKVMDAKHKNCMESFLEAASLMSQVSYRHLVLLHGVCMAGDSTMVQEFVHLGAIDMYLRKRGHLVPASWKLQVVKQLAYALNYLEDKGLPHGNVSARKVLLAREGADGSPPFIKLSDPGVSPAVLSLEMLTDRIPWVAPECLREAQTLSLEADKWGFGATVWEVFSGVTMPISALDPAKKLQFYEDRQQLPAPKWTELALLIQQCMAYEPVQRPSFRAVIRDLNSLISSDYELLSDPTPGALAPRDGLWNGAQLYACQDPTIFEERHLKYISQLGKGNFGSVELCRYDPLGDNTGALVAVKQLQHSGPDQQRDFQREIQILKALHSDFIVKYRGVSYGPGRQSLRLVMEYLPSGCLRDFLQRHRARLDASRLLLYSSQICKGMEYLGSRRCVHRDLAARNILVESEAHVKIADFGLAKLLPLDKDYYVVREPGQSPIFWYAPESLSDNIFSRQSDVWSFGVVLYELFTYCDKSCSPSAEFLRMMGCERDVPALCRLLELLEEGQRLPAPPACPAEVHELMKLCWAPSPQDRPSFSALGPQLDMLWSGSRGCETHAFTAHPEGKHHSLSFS

[7] = target: Tyrosine-protein kinase JAK1 (Homo sapiens, UniProt P23458); assay: Inhibition of recombinant human JAK1 using Ulight-CAGAGAIETDKEYYTVKD as substrate measured after 60 mins by LANCE assay
Chain of Tyrosine-protein kinase JAK1 (P23458 whole entry): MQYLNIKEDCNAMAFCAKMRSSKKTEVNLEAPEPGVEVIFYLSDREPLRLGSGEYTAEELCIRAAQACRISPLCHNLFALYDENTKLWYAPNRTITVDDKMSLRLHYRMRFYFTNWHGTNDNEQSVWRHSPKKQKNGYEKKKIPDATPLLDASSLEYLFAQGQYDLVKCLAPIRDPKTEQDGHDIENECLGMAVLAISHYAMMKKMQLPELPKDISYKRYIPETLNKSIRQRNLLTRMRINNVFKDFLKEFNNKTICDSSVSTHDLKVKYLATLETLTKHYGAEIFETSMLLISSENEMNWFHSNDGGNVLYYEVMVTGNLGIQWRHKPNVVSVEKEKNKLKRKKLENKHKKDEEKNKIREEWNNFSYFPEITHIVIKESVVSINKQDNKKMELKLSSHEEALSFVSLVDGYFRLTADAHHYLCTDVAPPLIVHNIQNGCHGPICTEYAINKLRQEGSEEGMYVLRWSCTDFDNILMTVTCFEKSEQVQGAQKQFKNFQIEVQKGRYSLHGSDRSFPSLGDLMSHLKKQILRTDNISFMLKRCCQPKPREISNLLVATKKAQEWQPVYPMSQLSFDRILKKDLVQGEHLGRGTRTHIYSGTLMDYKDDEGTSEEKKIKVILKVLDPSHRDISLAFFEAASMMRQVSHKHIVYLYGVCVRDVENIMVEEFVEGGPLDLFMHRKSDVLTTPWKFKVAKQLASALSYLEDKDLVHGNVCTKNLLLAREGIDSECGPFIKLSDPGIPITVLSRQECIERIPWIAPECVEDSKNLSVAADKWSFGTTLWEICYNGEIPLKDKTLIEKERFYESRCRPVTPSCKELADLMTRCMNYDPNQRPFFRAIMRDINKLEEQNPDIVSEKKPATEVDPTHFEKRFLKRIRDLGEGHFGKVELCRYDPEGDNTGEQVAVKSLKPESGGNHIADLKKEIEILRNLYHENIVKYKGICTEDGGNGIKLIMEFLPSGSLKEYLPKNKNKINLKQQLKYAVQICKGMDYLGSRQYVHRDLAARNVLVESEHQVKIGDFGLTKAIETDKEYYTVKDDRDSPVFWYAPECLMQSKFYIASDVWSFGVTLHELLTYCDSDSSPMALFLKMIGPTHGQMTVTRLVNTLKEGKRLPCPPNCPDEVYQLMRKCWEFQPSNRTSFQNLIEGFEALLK
Procedure, shortened: (§1)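 Human recombinant JAK enzyme assays run by a contract lab. IC50 was taken from a non-linear curve fit, with all parameters allowed to float. Assays were run in replicate (n>2) and reported as mean ± SD.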

[8] = target: Non-receptor tyrosine-protein kinase TYK2 (Homo sapiens, UniProt P29597); assay: Inhibition of recombinant human TYK2 using Ulight-CAGAGAIETDKEYYTVKD as substrate measured after 60 mins by LANCE assay; procedure, shortened: as §1
Chain of Non-receptor tyrosine-protein kinase TYK2 (P29597 whole entry): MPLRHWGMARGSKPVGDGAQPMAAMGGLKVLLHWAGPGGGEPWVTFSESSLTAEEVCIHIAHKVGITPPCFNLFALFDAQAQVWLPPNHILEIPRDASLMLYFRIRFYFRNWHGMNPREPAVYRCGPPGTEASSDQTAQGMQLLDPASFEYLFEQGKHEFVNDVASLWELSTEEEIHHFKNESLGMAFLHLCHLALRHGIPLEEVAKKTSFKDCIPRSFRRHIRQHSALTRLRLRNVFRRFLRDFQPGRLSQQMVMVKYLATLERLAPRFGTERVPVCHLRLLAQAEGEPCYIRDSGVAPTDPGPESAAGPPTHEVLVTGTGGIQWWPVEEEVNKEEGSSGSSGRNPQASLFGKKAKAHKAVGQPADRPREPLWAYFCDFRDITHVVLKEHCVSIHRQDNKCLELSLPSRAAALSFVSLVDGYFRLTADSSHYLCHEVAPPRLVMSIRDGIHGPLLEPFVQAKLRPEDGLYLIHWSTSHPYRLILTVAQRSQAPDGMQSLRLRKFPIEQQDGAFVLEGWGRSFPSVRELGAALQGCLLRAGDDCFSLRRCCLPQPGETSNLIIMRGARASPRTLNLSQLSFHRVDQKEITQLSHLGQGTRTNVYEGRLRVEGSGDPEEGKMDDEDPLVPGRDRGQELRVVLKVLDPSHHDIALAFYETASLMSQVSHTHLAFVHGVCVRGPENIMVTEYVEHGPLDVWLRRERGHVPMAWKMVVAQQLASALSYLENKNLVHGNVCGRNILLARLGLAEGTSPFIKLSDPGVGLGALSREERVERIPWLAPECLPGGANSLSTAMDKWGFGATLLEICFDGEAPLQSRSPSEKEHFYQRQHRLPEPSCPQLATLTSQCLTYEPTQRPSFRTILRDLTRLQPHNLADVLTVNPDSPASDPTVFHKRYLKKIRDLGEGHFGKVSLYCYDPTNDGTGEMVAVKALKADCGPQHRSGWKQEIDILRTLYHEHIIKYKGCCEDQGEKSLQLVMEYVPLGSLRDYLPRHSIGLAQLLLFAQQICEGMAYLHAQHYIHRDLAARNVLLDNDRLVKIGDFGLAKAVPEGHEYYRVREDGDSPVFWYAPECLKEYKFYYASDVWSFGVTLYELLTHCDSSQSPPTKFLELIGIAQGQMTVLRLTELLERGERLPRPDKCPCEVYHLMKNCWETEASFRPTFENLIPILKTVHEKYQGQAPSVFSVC

[9] = target: T4, Histone deacetylase (Homo sapiens); assay: Inhibition of HDAC in human HeLa nuclear extract at 10 uM using Boc-Lys(acetyl)-AMC as substrate preincubated for 5 mins followed by substrate addition and measured after 30 mins by fluorescence assay; assay type: cell-free
Procedure, shortened: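 HeLa nuclear extract mixed with compound and held at 37 °C for 5 min. Boc-Lys(acetyl)-AMC added and incubated 30 min at 37 °C. Quenched with developer containing trypsin and trichostatin A, then 20 min at 37 °C. Fluorescence read at ex 390/em 460 nm; inhibition calculated relative to control wells.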

Q: How did the IC50 (Histone deacetylase 2 [1]) turn out when `CNc1nc(Nc2cnn(CCCCCCC(=O)NO)c2)ncc1Cl` was run?
A: Its IC50 is 190 nM.

Q: What about the IC50 (Histone deacetylase) of the same molecule?
A: Its IC50 is 15 nM.

Q: What about the IC50 (HEL) of the same molecule?
A: Its IC50 is 100 nM.

Q: And the IC50 [2]?
A: Its IC50 is 29 nM.

Q: What about the IC50 (Histone deacetylase 8) of the same molecule?
A: Its IC50 is 4070 nM.

Q: What about the IC50 [3] of the same molecule?
A: The IC50 was 36 nM.

Q: And the IC50 (Jurkat)?
A: The IC50 was 70 nM.

Q: What about the inhibition (Histone deacetylase 2 [4]) of the same molecule?
A: Its inhibition is “Active”.

Q: What about the IC50 (K562) of the same molecule?
A: The IC50 was 590 nM.

Q: And the IC50 (MOLT-4)?
A: Its IC50 is 110 nM.

Q: With `COc1ccc(Nc2nc(Nc3cnn(CCCCCCC(=O)NO)c3)ncc2Cl)cc1` as the molecule, how does the IC50 (Histone deacetylase) read?
A: The IC50 was 3 nM.

Q: And the IC50 (HEL)?
A: Its IC50 is 210 nM.

Q: What about the IC50 [3] of the same molecule?
A: The IC50 was 10 nM.

Q: And the IC50 (Jurkat)?
A: Its IC50 is 130 nM.

Q: What about the Ratio IC50 [5] of the same molecule?
A: Its Ratio IC50 is over 50.

Q: What about the IC50 (K562) of the same molecule?
A: The IC50 was 620 nM.

Q: What about the IC50 (MOLT-4) of the same molecule?
A: The IC50 was 170 nM.

Q: `O=C(CCCCCCn1cc(Nc2ncc(Cl)c(Nc3ccc(F)cc3)n2)cn1)NO` was tested. Which IC50 (Histone deacetylase) did it give?
A: The IC50 was 3 nM.

Q: And the IC50 (HEL)?
A: The IC50 was 210 nM.

Q: What about the IC50 [3] of the same molecule?
A: Its IC50 is 15 nM.

Q: What about the IC50 (Jurkat) of the same molecule?
A: Its IC50 is 120 nM.

Q: What about the Ratio IC50 [5] of the same molecule?
A: The Ratio IC50 was over 50.

Q: What about the IC50 (K562) of the same molecule?
A: Its IC50 is 500 nM.

Q: And the IC50 (MOLT-4)?
A: The IC50 was 220 nM.

Q: For `O=C(CCCCCCn1cc(Nc2ncc(Cl)c(Nc3ccc(Cl)cc3)n2)cn1)NO`, which IC50 (Histone deacetylase) is on record?
A: The IC50 was 2 nM.

Q: What about the IC50 (HEL) of the same molecule?
A: Its IC50 is 120 nM.

Q: What about the IC50 [3] of the same molecule?
A: The IC50 was 14 nM.

Q: And the IC50 (Jurkat)?
A: The IC50 was 100 nM.

Q: And the IC50 [6]?
A: Its IC50 is 7.6 nM.

Q: And the IC50 [7]?
A: Its IC50 is 10 nM.

Q: And the Ratio IC50 [5]?
A: The Ratio IC50 was over 50.

Q: And the IC50 [8]?
A: The IC50 was 94 nM.

Q: And the IC50 (K562)?
A: Its IC50 is 320 nM.

Q: And the IC50 (MOLT-4)?
A: The IC50 was 120 nM.

Q: How did the inhibition [9] turn out when `Clc1cccc(Nc2nc(Nc3cn[nH]c3)ncc2Cl)c1` was run?
A: Its inhibition is “inactive”.
